In the RNAGym collection of RNA variant scans (doi:10.1126/science.aae0568) one finds yeast fitness data, which are given here for 167 variants.

B1: tRNA (parent)
chain: GUUCCGUUGGCGUAAUGGUAACGCGUCUCCCUCCUAAGGAGAAGACUGCGGGUUCGAGUCCCGUACGGAACG

This sample holds only a part of the variants without activity.

The variants in the data set derive from B1. Put plainly: yeast fitness relative to wild type (ratio to wild type); higher = fitter; tRNA-Arg(CCU), competitive growth, 37 C, YPD. The method, boiled down:
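Start and end populations of a pooled competition were compared by 100-nucleotide paired-end sequencing of gene amplicons. The Saccharomyces cerevisiae strains carried tRNA-Arg(CCU) gene variants at the native genomic locus, synthesised with a 3% per-site mutation rate at 69 sites, and competed in YPD at 37°C for 24 hours in six parallel replicates. Darwinian fitness relative to wild type was based on the change in genotype frequencies. Genotypes required ≥ 100 starting reads, and estimates < 0.5 were set to 0.5.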
Consider G6A U8C C62U G67A, for which the yeast fitness is not above 0.5.

With G6A C34A A37C A40U, the yeast fitness is not above 0.5.

With G6A G18U C24A U32A G38A A43G A45U G52A, the yeast fitness amounted to 0.641.

As to G6A G39C A45G, the yeast fitness was not above 0.5.

As to G6A C24U G48C, the yeast fitness is 0.618.

On to G6A U7G C22G G50A, for which the yeast fitness is not above 0.5.

As for G6A U13A A37C, the yeast fitness is not above 0.5.

With G6A G12A A15C C24A, the yeast fitness is not above 0.5.

For G6A U19G U53C, the yeast fitness is not above 0.5.

As to G6A C49G C61U A69G, the yeast fitness was not above 0.5.

On to G6A C34G A37G U64C, for which the yeast fitness is not above 0.5.

Consider G6A U8C A42C A45U C61G, for which the yeast fitness is not above 0.5.

In the case of G6A G12A U13C U16A U19G G23A G58A G68A, the yeast fitness is not above 0.5.

In the case of G6A C29A C30G C61U A70G, the yeast fitness was not above 0.5.

With G6A G10C G63A, the yeast fitness was not above 0.5.

Take G6A G18C A21C C33A: the yeast fitness is 0.605.

With G6A C29U A43C C46U, the yeast fitness came out at 0.623.

With G6A U16G A21G, the yeast fitness was found to be 0.544.

With G6A G23A A42G C46U C55G, the yeast fitness amounted to 0.522.

As to G6A G18A, the yeast fitness amounted to 0.824.

In the case of G6A G56A G67U, the yeast fitness is not above 0.5.

With G6A U32A A45U A69C, the yeast fitness was found to be 0.565.

As for G6A C30U C49A, the yeast fitness is not above 0.5.

Take G6A G25C C33U G48A G63A: the yeast fitness is not above 0.5.

With G6A G38C C66U, the yeast fitness worked out at 0.532.

In the case of G6A C24U C61A, the yeast fitness was not above 0.5.

Regarding G6A U13C G23A A65C, the yeast fitness is not above 0.5.

Take G6A C29U U47A G51A A57G: the yeast fitness was not above 0.5.

For the variant G6A C24G U35A G48C, the yeast fitness was found to be 0.54.

For the variant G6A U26C A69U, the yeast fitness worked out at 0.664.

Regarding G6A C62U G67C, the yeast fitness is not above 0.5.

G6A C24U A65U: the yeast fitness is not above 0.5.

On to G6A G17C U35A G39A C55G C60U G67C, for which the yeast fitness was not above 0.5.

For G6A C27A C60A U64A, the yeast fitness was not above 0.5.

Take G6A C30U U35A A37G G38C U47A: the yeast fitness is not above 0.5.

In the case of G6A U8C U13G C27U C61G, the yeast fitness turned out to be 0.567.

For the variant G6A G17C A37C, the yeast fitness was found to be 0.634.

Take G6A G39C C55G: the yeast fitness is not above 0.5.

For the variant G6A U13A A14G A42U, the yeast fitness was not above 0.5.

With G6A C29U A57G U59C C62U, the yeast fitness is not above 0.5.

G6A C66A: the yeast fitness amounted to 0.879.

Take G6A C66G: the yeast fitness was 0.683.

With G6A C27A, the yeast fitness amounted to 0.707.

G6A C24U U47C: the yeast fitness worked out at 0.751.

Regarding G6A C24U G38A C61G C66U A69U, the yeast fitness was not above 0.5.

On to G6A G58A, for which the yeast fitness is 0.902.

G6A G58C: the yeast fitness was found to be 1.08.

For the variant G6A C55A G67A, the yeast fitness was 0.534.

Regarding G6A U16G A37C A57C C60A, the yeast fitness was not above 0.5.

With G6A U8A C24U A40U, the yeast fitness came out at 0.684.

For G6A G12C U16C C31U G52C A70G, the yeast fitness was found to be 0.651.

Turning to G6A G10A C60G, the yeast fitness is not above 0.5.

For G6A C31A U47G C62A, the yeast fitness was not above 0.5.

Consider G6A C34A A40U G52A A65U A70C, for which the yeast fitness is not above 0.5.

Consider G6A G23C C49G G50A U53G A57G, for which the yeast fitness was not above 0.5.

As to G6A G44U C66U, the yeast fitness worked out at 0.601.

In the case of G6A U13C C31U U32C G67C, the yeast fitness was not above 0.5.

With G6A C31A A69U, the yeast fitness amounted to 0.506.

As for G6A G18C C49A C61G, the yeast fitness is not above 0.5.

For G6A G23C C61U, the yeast fitness was not above 0.5.

Turning to G6A G9U C11U A70C, the yeast fitness was 0.533.

On to G6A G12A G41A A65U, for which the yeast fitness is 0.547.

In the case of G6A C31U A43U C55A, the yeast fitness is not above 0.5.

As to G6A C34G C62U G68A, the yeast fitness was not above 0.5.

As to G6A C33U C34U C62G, the yeast fitness was not above 0.5.

As to G6A G23C C49G U53G A57G, the yeast fitness was found to be 0.567.

In the case of G6A C24U C61G C66U A69U, the yeast fitness was 0.568.

Take G6A C30U A42C G48C: the yeast fitness is not above 0.5.

For G6A G12C U16A, the yeast fitness worked out at 0.799.

On to G6A C62U A65C, for which the yeast fitness was 0.763.

As for G6A G23U C24G U35A G48C, the yeast fitness is not above 0.5.

With G6A U26A G48C, the yeast fitness is 0.557.

Take G6A G10C U54C: the yeast fitness is not above 0.5.

With G6A C31A U59C A70U, the yeast fitness is not above 0.5.

Turning to G6A C24G C31G, the yeast fitness stood at 0.527.

On to G6A U13G C62G, for which the yeast fitness is not above 0.5.

With G6A U8A C11U, the yeast fitness is not above 0.5.

On to G6A C27G A36U C46U G67A, for which the yeast fitness was not above 0.5.

As for G6A U13G U28G, the yeast fitness was 0.511.

On to G6A G18C C22G C33G, for which the yeast fitness is not above 0.5.

G6A G17C C31G G50U U53A: the yeast fitness amounted to 0.559.

Turning to G6A G44A C46A, the yeast fitness was not above 0.5.

Consider G6A C46G G51A G52C C62G C66U, for which the yeast fitness was not above 0.5.

Turning to G6A U26C, the yeast fitness was 0.842.

Regarding G6A C66A A69C, the yeast fitness is 0.565.

Take G6A G9C A21C C30U A45U: the yeast fitness is not above 0.5.

Take G6A C29G C30A U64G A69C: the yeast fitness is not above 0.5.

In the case of G6A C31G C49A G68C, the yeast fitness is 0.536.

Take G6A C27U C31G A43C C49G G52C U59A: the yeast fitness is not above 0.5.

As to G6A G41A G51C, the yeast fitness is not above 0.5.

As to G6A G17A C31A C33G G38A, the yeast fitness is not above 0.5.

Regarding G6A U8C C62U, the yeast fitness is 0.604.

On to G6A G50A, for which the yeast fitness came out at 0.841.

In the case of G6A G50C, the yeast fitness stood at 0.629.

On to G6A G50U, for which the yeast fitness was determined as 0.826.

Turning to G6A U13A G17A G23C A45G, the yeast fitness amounted to 0.602.

Consider G6A G41A A42C G50C A70G, for which the yeast fitness amounted to 0.543.

For the variant G6A C27U C30U, the yeast fitness came out at 0.596.

In the case of G6A C33A, the yeast fitness was 0.686.

In the case of G6A C31U G41C A42U C66U, the yeast fitness was not above 0.5.

For the variant G6A G18C A37C C60A U64A, the yeast fitness was not above 0.5.

As for G6A C24U C29G C66U, the yeast fitness was not above 0.5.

Turning to G6A G48A A65C, the yeast fitness stood at 0.541.

As to G6A U19A A20G G23A, the yeast fitness is not above 0.5.

Take G6A C27A C30U G41C A43U C49A G63U: the yeast fitness is 0.54.

On to G6A G10A G18A C27G A37G G38A, for which the yeast fitness is not above 0.5.

Take G6A C33G A43U: the yeast fitness was 0.574.

On to G6A C27A A65G A70C, for which the yeast fitness is not above 0.5.

As to G6A U28A G68A, the yeast fitness was found to be 0.533.

With G6A U8G A36G, the yeast fitness was not above 0.5.

For the variant G6A U16C, the yeast fitness turned out to be 0.974.

Turning to G6A U16A, the yeast fitness stood at 0.769.

Regarding G6A G18C A37C C62A, the yeast fitness turned out to be 0.604.

As to G6A U32C C46G, the yeast fitness turned out to be 0.694.

With G6A G18A A36C U47G, the yeast fitness is not above 0.5.

Regarding G6A G25A C34A G58A, the yeast fitness is not above 0.5.

In the case of G6A U8C A14C C61U, the yeast fitness was not above 0.5.

With G6A G9C G44C G67A, the yeast fitness came out at 0.649.

As to G6A C24G G50A, the yeast fitness was not above 0.5.

As to G6A U19G A43U A65G G68A, the yeast fitness was not above 0.5.

On to G6A G10C C34U C46U, for which the yeast fitness is not above 0.5.

On to G6A U8G A42U C61G, for which the yeast fitness is not above 0.5.

For the variant G6A C29A C62A, the yeast fitness is not above 0.5.

Take G6A G12C U16A A21C: the yeast fitness is not above 0.5.

For the variant G6A G39A G52C C55G, the yeast fitness was not above 0.5.

G6A C31U C46A A57U C60U: the yeast fitness was not above 0.5.

Regarding G6A G44A G51C C66U, the yeast fitness was not above 0.5.

Regarding G6A C61U, the yeast fitness stood at 0.902.

As to G6A C61A, the yeast fitness is 0.66.

With G6A G17C G18C A45G, the yeast fitness is not above 0.5.

As for G6A C46U, the yeast fitness turned out to be 0.976.

As for G6A C46G, the yeast fitness stood at 0.937.

G6A C33A G58A A65C G67A: the yeast fitness was not above 0.5.

For the variant G6A G50A U53G A69G, the yeast fitness was not above 0.5.

As to G6A C24G, the yeast fitness was determined as 0.625.

On to G6A G12C U16C A21U, for which the yeast fitness was 0.532.

As for G6A G9A A14U G63A, the yeast fitness is 0.747.

G6A G44A C46A G52A: the yeast fitness turned out to be 0.629.

Regarding G6A C60G G67A, the yeast fitness is 0.53.

In the case of G6A C27G A40C, the yeast fitness stood at 0.545.

Regarding G6A G44A A45G G51C C66U A69C, the yeast fitness was not above 0.5.

Turning to G6A G9C A21G, the yeast fitness came out at 0.537.

Consider G6A G10A C22G G25C, for which the yeast fitness was not above 0.5.

For the variant G6A U13C C22G C55G, the yeast fitness was not above 0.5.

Consider G6A U8C G23A A57C, for which the yeast fitness is not above 0.5.

With G6A U7C G41A A42C G50C A70G, the yeast fitness was 0.593.

Regarding G6A G12C, the yeast fitness was found to be 0.855.

In the case of G6A G12C U16C C31U G52C, the yeast fitness amounted to 0.555.

As to G6A G68C, the yeast fitness is 0.754.

Regarding G6A C24A U53C A57C A65U, the yeast fitness was not above 0.5.

In the case of G6A G18C A21C C33A G52A, the yeast fitness was not above 0.5.

Consider G6A C33U C49A G58C A69U, for which the yeast fitness is not above 0.5.

G6A C27G A36C A42C A69C: the yeast fitness was not above 0.5.

For G6A G25A U59C, the yeast fitness was not above 0.5.

As for G6A G10A A45G, the yeast fitness was 0.647.

Consider G6A C31G C55U, for which the yeast fitness is 0.537.

Take G6A U13C C27G A37U C60A: the yeast fitness was not above 0.5.

For the variant G6A C49U G63A, the yeast fitness worked out at 0.688.

Regarding G6A U8C C34G, the yeast fitness was not above 0.5.

With G6A G9C C11G C34U A57G, the yeast fitness was determined as 0.54.

Consider G6A G10C A20C U28C A36U, for which the yeast fitness was 0.695.

With G6A U19G, the yeast fitness amounted to 0.828.

For the variant G6A U28A, the yeast fitness was determined as 0.821.

Regarding G6A U28G, the yeast fitness was found to be 0.886.

Regarding G6A U28C, the yeast fitness was 0.898.

For the variant G6A G17C, the yeast fitness worked out at 0.744.

For G6A G17A, the yeast fitness was found to be 0.633.
